Measured values: ChEMBL document CHEMBL3867488 (ACS Med Chem Lett, 2016)

Key:
[1] = Half life in cynomolgus monkey at 3 mg/kg, iv administered as 10 mins infusion by LC/MS/MS analysis; format: ADME, organism-based, Macaca fascicularis; details: in vivo
[2] = target: T1, Oxysterols receptor LXR-beta (Homo sapiens, UniProt P55055); assay: Agonist activity at LXR-beta in human whole blood assessed as ABCA1 gene induction by measuring ABCA1 mRNA level after 4 hrs by SYBR-Green dye-based Q-PCR analysis; format: tissue-based
T1 sequence (P55055 whole entry): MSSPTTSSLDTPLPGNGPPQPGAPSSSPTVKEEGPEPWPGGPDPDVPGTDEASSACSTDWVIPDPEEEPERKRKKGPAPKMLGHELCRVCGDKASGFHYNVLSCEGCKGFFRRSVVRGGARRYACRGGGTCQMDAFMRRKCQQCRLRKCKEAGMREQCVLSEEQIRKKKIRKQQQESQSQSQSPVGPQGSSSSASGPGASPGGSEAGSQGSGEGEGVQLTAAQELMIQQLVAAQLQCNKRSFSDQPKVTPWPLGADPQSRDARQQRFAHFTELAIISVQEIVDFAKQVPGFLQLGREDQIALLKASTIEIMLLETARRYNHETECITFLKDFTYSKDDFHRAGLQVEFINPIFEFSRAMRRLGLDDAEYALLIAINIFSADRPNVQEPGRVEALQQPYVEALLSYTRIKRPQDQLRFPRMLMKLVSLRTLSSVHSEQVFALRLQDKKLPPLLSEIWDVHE

[3] = target: T2, Nuclear receptor subfamily 1 group I member 2 (Homo sapiens, UniProt O75469); assay: Agonist activity at human PXR expressed in human HepG2 cells assessed as induction of CYP3A4 measured after 24 hrs by AlamarBlue dye-based luciferase reporter gene assay relative to control; format: cell-based; details: hepg2, 24 h
T2 sequence (O75469 whole entry): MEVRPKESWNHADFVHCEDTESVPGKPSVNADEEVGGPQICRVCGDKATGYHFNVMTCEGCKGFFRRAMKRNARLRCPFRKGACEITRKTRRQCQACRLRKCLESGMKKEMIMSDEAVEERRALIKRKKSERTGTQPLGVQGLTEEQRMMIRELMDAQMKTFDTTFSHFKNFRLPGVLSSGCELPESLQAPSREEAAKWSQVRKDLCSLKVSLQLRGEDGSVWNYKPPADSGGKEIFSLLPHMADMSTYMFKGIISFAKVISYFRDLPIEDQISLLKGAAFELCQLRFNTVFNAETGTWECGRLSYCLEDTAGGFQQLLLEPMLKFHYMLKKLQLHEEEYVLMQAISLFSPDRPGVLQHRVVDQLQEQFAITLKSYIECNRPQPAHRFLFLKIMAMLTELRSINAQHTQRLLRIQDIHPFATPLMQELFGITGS

[4] = Plasma concentration in cynomolgus monkey at 1 mg/kg, po qd administered via gavage for 14 days measured after 5 hrs of last-dose by LC/MS/MS analysis; format: ADME, organism-based, Macaca fascicularis
In short: (§1)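 Cynomolgus monkeys dosed daily for 14 days. On day 14, plasma drug concentration was taken 5 h post-dose. Plasma triglycerides were expressed as % elevation over baseline, with significance tested by ANOVA (p < 0.05).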

[5] = target: T2, Nuclear receptor subfamily 1 group I member 2; assay: Agonist activity at human PXR expressed in human HepG2 cells assessed as induction of CYP3A4 measured after 24 hrs by AlamarBlue dye-based luciferase reporter gene assay; format: cell-based
[6] = Plasma concentration in cynomolgus monkey at 0.3 mg/kg, po qd administered via gavage for 14 days measured after 5 hrs of last-dose by LC/MS/MS analysis; format: ADME, organism-based, Macaca fascicularis; in short: as §1

CC(C)(O)c1cn(-c2ccc(-c3cc(F)c(CO)c(S(C)(=O)=O)c3)cc2F)c(C(C)(C)c2c(Cl)cccc2Cl)n1 [BMS-852927]
t1/2 [1]: 12 h | EC50 [2]: 0.009 µM | Activity [3]: 108% | concentration at 5 h [4]: 57 nM | EC50 [5]: 1 µM | concentration at 5 h [6]: 22 nM
